Measured values: ChEMBL document CHEMBL3994633, “Exploration of phenylpropanoic acids as agonists of the free fatty acid receptor 4 (FFA4): Identification of an orally efficacious FFA4 agonist” (Bioorg Med Chem Lett, 2017)
pEC50: −log10 of the molar value.

Key:
[1] = target: T1, Free fatty acid receptor 4 (Homo sapiens) (UniProt Q5NUL3); test: Agonist activity at human FFA4 receptor expressed in human U2OS cells co-expressing Galpha16 assessed as calcium mobilization by Fluo-4 dye based FLIPR assay relative to GSK137647A; assay type: functional, cell-based
T1 sequence (whole entry): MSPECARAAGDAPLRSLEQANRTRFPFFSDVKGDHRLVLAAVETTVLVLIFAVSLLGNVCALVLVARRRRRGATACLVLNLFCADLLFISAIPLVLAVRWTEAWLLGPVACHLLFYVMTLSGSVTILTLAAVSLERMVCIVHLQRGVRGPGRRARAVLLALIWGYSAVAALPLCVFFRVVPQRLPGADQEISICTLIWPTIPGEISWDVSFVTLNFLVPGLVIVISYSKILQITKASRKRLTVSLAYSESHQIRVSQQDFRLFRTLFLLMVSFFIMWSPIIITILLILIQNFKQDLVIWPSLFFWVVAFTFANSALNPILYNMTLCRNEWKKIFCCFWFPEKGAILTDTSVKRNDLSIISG
How it was run: (§1)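 U2OS cells transiently expressing human FFA1 or FFA4. Agonism measured from a ten-point dose-response curve with FLIPR readout, giving EC50 (nM) and efficacy (% max response). Values are means of three experiments.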

[2] = target: T2, Free fatty acid receptor 1 (Homo sapiens, UniProt O14842); test: Agonist activity at human FFA1 receptor expressed in human U2OS cells co-expressing Galpha16 assessed as calcium mobilization by Fluo-4 dye based FLIPR assay relative to GSK137647A; assay type: functional, cell-based; how it was run: as §1
[3] = target: T2, Free fatty acid receptor 1; test: Agonist activity at human FFA1 receptor expressed in human U2OS cells co-expressing Galpha16 assessed as calcium mobilization by Fluo-4 dye based FLIPR assay; assay type: functional, cell-based; settings: for pEC50: read-out: EC50; how it was run: as §1
[4] = target: T3, Free fatty acid receptor 4 (Homo sapiens, UniProt Q5NUL3); test: Agonist activity at human FFA4 receptor expressed in human U2OS cells co-expressing Galpha16 assessed as calcium mobilization by Fluo-4 dye based FLIPR assay; assay type: functional, cell-based; how it was run: as §1
T3 sequence (Q5NUL3 whole entry): T1 sequence (whole entry)

[5] = AUC in C57BL/6J mouse at 10 mg/kg, po; assay type: ADME, organism-based; settings: in vivo
How it was run: (§2)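 C57BL/6J mice (n = 2), single oral dose of 10 mg/kg given as a suspension in 0.5% HMPC: 0.1% Tween. Plasma Cmax and AUC (hr*ng/mL) measured; %F calculated against the IV leg.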

[6] = AUC in C57BL/6J mouse at 3 mg/kg, iv; assay type: ADME, organism-based; settings: in vivo
How it was run: (§3)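 C57BL/6J mice (n = 2) dosed intravenously at 3 or 4.2 mg/kg. Clearance (mL/min/kg) and AUC (hr*ng/mL) derived from plasma concentrations.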

[7] = Cmax in C57BL/6J mouse at 10 mg/kg, po; assay type: ADME, organism-based; parameters: dose 10 mg/kg, route oral; settings: in vivo; how it was run: as §2
[8] = Tmax in C57BL/6J mouse at 10 mg/kg, po; assay type: ADME, organism-based; settings: in vivo
[9] = Clearance in C57BL/6J mouse at 3 mg/kg, iv; assay type: ADME, organism-based; settings: in vivo; how it was run: as §3
[10] = Oral bioavailability in C57BL/6J mouse at 10 mg/kg; assay type: ADME, organism-based; settings: in vivo; how it was run: as §2
[11] = Volume of distribution at steady state in C57BL/6J mouse at 3 mg/kg, iv or 10 mg/kg, po; assay type: ADME, organism-based; settings: in vivo, read-out: Vdss
[12] = Protein binding in human plasma; assay type: ADME, cell-free; settings: read-out: PPB
Homo sapiens [13] = organism: Homo sapiens; test: Selectivity ratio of EC50 for human FFA1 receptor expressed in human U2OS cells co-expressing Galpha16 to EC50 for human FFA4 receptor expressed in human U2OS cells co-expressing Galpha16; assay type: cell-based
Homo sapiens [14] = organism: Homo sapiens; test: Selectivity ratio of EC50 for human FFA4 receptor expressed in human U2OS cells co-expressing Galpha16 to EC50 for human FFA1 receptor expressed in human U2OS cells co-expressing Galpha16; assay type: cell-based

T2 sequence (O14842 whole entry): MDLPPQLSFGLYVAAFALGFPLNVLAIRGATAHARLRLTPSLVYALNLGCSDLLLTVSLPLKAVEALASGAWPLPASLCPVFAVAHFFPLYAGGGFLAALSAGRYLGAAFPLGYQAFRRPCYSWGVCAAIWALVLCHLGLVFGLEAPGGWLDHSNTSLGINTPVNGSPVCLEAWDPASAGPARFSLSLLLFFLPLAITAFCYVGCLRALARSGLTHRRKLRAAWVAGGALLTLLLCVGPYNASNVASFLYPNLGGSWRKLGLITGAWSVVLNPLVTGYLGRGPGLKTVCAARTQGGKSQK

Structure (SMILES)	%max [1]	%max [2]	pEC50 [3]	pEC50 [4]	other results
Cc1cc(OCc2ccccc2SC(F)(F)F)ccc1CCC(=O)O	90%	108%	5.81	6.14	
O=C(O)CCc1ccc(OCc2ccccc2SC(F)(F)F)c2ccccc12	105%		< 4.52	5.64	
Cc1cc(CCC(=O)O)ccc1OCc1cccc(Cl)c1	104%	60%	4.99	6.44	
Cc1ccc(OC(C)C)c(COc2ccc(CCC(=O)O)cc2C)c1	106%	154%	4.71	6.76	
Cc1cc(CCC(=O)O)ccc1OCc1ccccc1	83%		< 4.52	6.12	
Cc1cc(CCC(=O)O)ccc1OCc1cc(C(F)(F)F)ccc1O	78%			5.00	
Cc1cccc(COc2ccc(CCC(=O)O)cc2C)c1	100%		< 4.52	6.56	AUC [5]: 5350 ng·h/mL; AUC [6]: 4100 ng·h/mL; Cmax [7]: 3080 ng/mL; Tmax [8]: 15 to 30 min; clearance [9]: 12 mL/min/kg; bioavailability [10]: 39%; Vd [11]: < 2 L/kg; fraction unbound [12]: < 0.01
CC(C)Cc1cc(CCC(=O)O)ccc1OCc1ccccc1SC(F)(F)F	161%		< 4.52	5.02	
CC(CC(=O)O)c1ccc(OCc2ccccc2SC(F)(F)F)cc1 (centres undefined)		109%	4.88	4.94	
Cc1cc(CCC(=O)O)ccc1OCc1ccccc1Br	116%		< 4.52	6.63	
Cc1cc(CCC(=O)O)ccc1OCc1ccccc1Cl	130%	80%	4.94	6.01	
COc1cc(CCC(=O)O)ccc1OCc1ccccc1SC(F)(F)F	110%		< 4.52	5.70	
Cc1cc(COc2ccc(CCC(=O)O)cc2C)cc(Oc2ccccc2)c1	97%	85%	5.79	7.40	
Cc1ccc(Cl)c(COc2ccc(CCC(=O)O)cc2C)c1	115%	243%	4.74	6.73	AUC [5]: 4400 ng·h/mL; AUC [6]: 2860 ng·h/mL; Cmax [7]: 3030 ng/mL; Tmax [8]: 15 to 30 min; clearance [9]: 18 mL/min/kg; bioavailability [10]: 46%; Vd [11]: < 2 L/kg; fraction unbound [12]: < 0.01
Cc1c(CCC(=O)O)ccc(OCc2ccccc2SC(F)(F)F)c1C	77%		< 4.52	6.52	
Cc1cc(CCC(=O)O)ccc1OCc1ccccc1OC(C)C	118%		< 4.52	6.57	
Cc1cc(COc2ccc(CCC(=O)O)cc2C)cc(OC(C)C)c1	112%		< 4.52	7.22	AUC [5]: 767 ng·h/mL; AUC [6]: 1170 ng·h/mL; Cmax [7]: 687 ng/mL; Tmax [8]: 15 to 30 min; clearance [9]: 43 mL/min/kg; bioavailability [10]: 20%; Vd [11]: < 2 L/kg; fraction unbound [12]: < 0.01
Cc1cc(CCC(=O)O)ccc1OCc1cccc(Oc2ccccc2)c1	95%	90%	5.42	6.25	
O=C(O)CCc1ccc(OCc2ccccc2SC(F)(F)F)cc1	105%	74 to 77%	5.85	6.17	Ratio EC50 (Homo sapiens [13]): 2
O=C(O)CCc1ccc(OCc2ccccc2SC(F)(F)F)c(CO)c1	53%		< 4.52	5.23	
O=C(O)CCc1ccc(OCc2ccccc2SC(F)(F)F)c(Cl)c1	80%		< 5.00	6.97	EC50 ([3]; read-out: pEC50 (converted)): > 31600 nM
O=C(O)COc1ccc(OCc2ccccc2SC(F)(F)F)cc1	85%		< 4.52	5.00	
O=C(O)CCc1ccc(OCc2cccc(Oc3ccccc3)c2)cc1	85%	106%		6.01	Ratio EC50 (Homo sapiens [14]): 17
Cc1cc(CCC(=O)O)ccc1OCc1cccc(C(F)(F)F)c1	117%		< 4.52	6.05	
Cc1cc(CCC(=O)O)cc(C)c1OCc1ccccc1SC(F)(F)F	102%	115%	4.66	6.18	
O=C(O)CC(O)c1ccc(OCc2ccccc2SC(F)(F)F)cc1 (centres undefined)				< 4.52	
Cc1cc(CCC(=O)O)ccc1OCc1ccccc1SC(F)(F)F	108%	81%	5.07	6.70	
Cc1cc(C)cc(COc2ccc(CCC(=O)O)cc2C)c1	66%	97%	5.42	7.22	AUC [5]: 2600 ng·h/mL; AUC [6]: 1420 ng·h/mL; Cmax [7]: 2630 ng/mL; Tmax [8]: 15 to 30 min; clearance [9]: 35 mL/min/kg; bioavailability [10]: 55%; Vd [11]: < 2 L/kg; fraction unbound [12]: < 0.01
Cc1cc(CCC(=O)O)ccc1OCc1ccccc1C(F)(F)F	103%	95%	5.07	6.27	
Cc1ccc(Br)c(COc2ccc(CCC(=O)O)cc2C)c1	118%		< 4.52	7.28	
